Series [1] can be described thus: In vitro microsomal stability. Format: in vitro ADME. The conditions noted are these: human liver microsomes, 1 μM. Put shortly: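 Compound (1 μM) with pooled human liver microsomes (0.4 mg mL−1) in 100 mM potassium phosphate, pH 7.4, with 3.3 mM MgCl2 and 1.3 mM β-NADPH. Organic solvent was ≤1%, at 37 °C. Time-point samples were quenched with ice-cold acetonitrile containing internal standard, centrifuged, and the supernatants analysed by LC-MS/MS. Results are intrinsic clearance.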

Series [2] concerns all tested CYPs: CYP1A2, CYP2A6, CYP2B6, CYP2C8, CYP2C9, CYP2C19, CYP2D6, CYP2E1, CYP3A4/5. Description: CYP450 inhibition in human liver microsomes, all tested CYPs. Format: in vitro ADME. The conditions noted are these: pooled human liver microsomes, pH 7.4. Summed up: (§1)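 Test compound at 10 μM with pooled human liver microsomes (0.2 mg mL−1) and a cocktail of 10 CYP probe substrates. Buffer was 100 mM potassium phosphate, pH 7.4, with 3.3 mM MgCl2, at 37 °C. β-NADPH (1.3 mM) started the reaction. After 10 min, ice-cold 3% formic acid in 5% acetonitrile stopped it. Centrifuged samples went to LC-MS/MS; each metabolite's formation is given as % inhibition versus control.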
On the technique in general: Liver microsomes are vesicles of endoplasmic reticulum, rich in cytochrome P450 enzymes.

Series [3] relates to HBV DNA in HBV-expressed HepG2.2.15 cells. Description: In vitro anti-HBV activity in HepG2.2.15 cell line. It is filed as cell-based. The conditions noted are these: Hepatitis B virus; for activity at 1 µM: HepG2.2.15, 144 h, read-out: % HBV DNA remaining. Put shortly:
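HepG2.2.15 cells were seeded at 5 × 10^5 per well in high-glucose DMEM with 10% heat-inactivated FBS, 300 mg L−1 G418, 1% non-essential amino acids and antibiotic–antimycotic, then held overnight at 37 °C, 5% CO2. Compound or 0.5% DMSO was given for 3 days, then renewed for 3 more days. Intracellular HBV DNA was measured by qPCR as % remaining versus vehicle; EC50 came from a 4-parameter nonlinear fit.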

In the next series the target is T1, CYP2B6 (Homo sapiens, UniProt P20813).
T1 sequence (P20813 1-491): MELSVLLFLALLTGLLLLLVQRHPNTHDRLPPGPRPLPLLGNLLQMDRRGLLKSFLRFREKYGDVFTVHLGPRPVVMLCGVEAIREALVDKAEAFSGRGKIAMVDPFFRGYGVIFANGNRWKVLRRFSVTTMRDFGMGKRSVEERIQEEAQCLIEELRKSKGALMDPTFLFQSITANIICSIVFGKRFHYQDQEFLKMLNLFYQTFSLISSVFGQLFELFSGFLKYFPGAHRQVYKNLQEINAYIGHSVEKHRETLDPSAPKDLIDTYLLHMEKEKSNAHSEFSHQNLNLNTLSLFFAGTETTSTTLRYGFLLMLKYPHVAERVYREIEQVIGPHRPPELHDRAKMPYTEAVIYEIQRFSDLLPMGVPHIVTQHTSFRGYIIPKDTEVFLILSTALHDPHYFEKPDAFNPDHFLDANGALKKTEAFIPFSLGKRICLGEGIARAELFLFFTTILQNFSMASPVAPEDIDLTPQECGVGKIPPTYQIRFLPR
Nature of the series: CYP450 inhibition in human liver microsomes. Particulars: pooled human liver microsomes, pH 7.4, probe bupropion (12 μM). It is filed as in vitro ADME. Put shortly: as §1

For a further series, the target named is CYP2C9 (Homo sapiens, UniProt P11712). Description: CYP450 inhibition in human liver microsomes. It is filed as in vitro ADME. The conditions noted are these: pooled human liver microsomes, pH 7.4, probe tolbutamide (100 μM). Summed up: as §1
CYP2C9, sequence (P11712 whole entry): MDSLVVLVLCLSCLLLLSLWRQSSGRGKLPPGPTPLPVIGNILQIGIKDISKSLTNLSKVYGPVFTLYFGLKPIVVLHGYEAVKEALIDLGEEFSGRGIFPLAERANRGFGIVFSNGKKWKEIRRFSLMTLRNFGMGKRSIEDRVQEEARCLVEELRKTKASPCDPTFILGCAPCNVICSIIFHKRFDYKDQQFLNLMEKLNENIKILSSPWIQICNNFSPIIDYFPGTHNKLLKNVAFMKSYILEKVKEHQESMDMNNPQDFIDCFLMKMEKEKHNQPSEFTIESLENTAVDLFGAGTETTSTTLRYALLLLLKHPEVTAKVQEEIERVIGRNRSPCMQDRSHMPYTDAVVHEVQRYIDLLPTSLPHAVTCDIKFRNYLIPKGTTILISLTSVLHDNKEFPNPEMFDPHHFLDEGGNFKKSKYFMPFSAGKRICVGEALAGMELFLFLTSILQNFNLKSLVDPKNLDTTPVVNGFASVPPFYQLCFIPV
A short description of series [4]: Site of oxidative metabolism. It is filed as in vitro ADME. The conditions noted are these: ESI file S2.
For another series, the target named is CYP2D6 (Homo sapiens, UniProt P10635). Description: CYP450 inhibition in human liver microsomes. It is filed as in vitro ADME. The conditions noted are these: pooled human liver microsomes, pH 7.4, probe dextromethorphan (2.5 μM). Summed up: as §1
CYP2D6, sequence (P10635 whole entry): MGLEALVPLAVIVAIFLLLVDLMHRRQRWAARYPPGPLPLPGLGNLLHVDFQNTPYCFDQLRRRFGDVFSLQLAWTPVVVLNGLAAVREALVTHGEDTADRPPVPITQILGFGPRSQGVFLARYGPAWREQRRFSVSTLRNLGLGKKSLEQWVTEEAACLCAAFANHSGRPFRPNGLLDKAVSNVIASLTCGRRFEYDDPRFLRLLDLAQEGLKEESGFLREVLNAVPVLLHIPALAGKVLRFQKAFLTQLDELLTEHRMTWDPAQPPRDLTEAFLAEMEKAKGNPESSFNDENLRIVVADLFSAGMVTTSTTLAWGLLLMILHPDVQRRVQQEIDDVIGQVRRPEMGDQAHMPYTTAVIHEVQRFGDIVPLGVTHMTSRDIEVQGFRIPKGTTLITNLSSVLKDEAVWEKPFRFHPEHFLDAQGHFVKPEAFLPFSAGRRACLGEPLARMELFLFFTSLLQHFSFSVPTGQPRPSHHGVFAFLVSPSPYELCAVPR
Another series addresses CYP2C19 (Homo sapiens, UniProt P33261). Nature of the series: CYP450 inhibition in human liver microsomes. The conditions noted are these: pooled human liver microsomes, pH 7.4, probe (S)-mephenytoin (50 μM). Format: in vitro ADME. Summed up: as §1
Series [5] is described as follows: Pharmacokinetic studies in rats. It is filed as in vivo. Particulars: male, Sprague-Dawley, rat, plasma; for clearance: iv, 0.5 mg/kg; for bioavailability: po, 2 mg/kg. Summed up:
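Male Sprague-Dawley rats got a single IV bolus (0.5 mg kg−1, in 10% DMSO in 20% hydroxypropyl methyl β-cyclodextrin) or oral gavage (2 mg kg−1, in 40% polyethylene glycol in water). Plasma was taken pre-dose and up to 24 h and assayed by LC-MS/MS. CL and F came from non-compartmental analysis.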

The next series relates to HBV. Particulars: cited from earlier work.
The mark [6] stands for this setting: HepG2.2.15, read-out: HBV DNA inhibition EC50.

Where two headings read alike, the source gives them in different places.

CYP2C19, sequence (P33261 whole entry): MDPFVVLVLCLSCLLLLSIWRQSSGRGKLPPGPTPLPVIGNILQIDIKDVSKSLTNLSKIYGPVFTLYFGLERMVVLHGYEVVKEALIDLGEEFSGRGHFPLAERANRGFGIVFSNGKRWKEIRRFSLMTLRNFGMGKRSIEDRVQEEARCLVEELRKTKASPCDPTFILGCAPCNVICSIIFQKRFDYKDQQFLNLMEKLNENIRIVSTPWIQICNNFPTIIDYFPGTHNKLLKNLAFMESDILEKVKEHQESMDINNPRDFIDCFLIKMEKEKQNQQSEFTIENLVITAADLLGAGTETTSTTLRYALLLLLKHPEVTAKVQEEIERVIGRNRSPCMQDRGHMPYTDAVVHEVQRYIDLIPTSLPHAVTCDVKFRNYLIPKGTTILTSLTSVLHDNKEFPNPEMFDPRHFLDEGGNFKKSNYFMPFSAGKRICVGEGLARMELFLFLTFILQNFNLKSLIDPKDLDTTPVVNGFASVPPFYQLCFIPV

The compound `O=C(Nc1cc(F)c(F)c(F)c1)[C@H]1CCN(C(=O)c2ccc(-c3ccccn3)[nH]2)C1` [CU07, (S)-1-(5-(Pyridin-2-yl)-1H-pyrrole-2-carbonyl)-N-(3,4,5-trifluorophenyl)pyrrolidine-3-carboxamide] yielded a CLint in series [1] (Table 3) of 6.2 μL per min per mg protein. In series [2], this compound displayed an inhibition at 10 min, 10 µM of less than 20%. Besides, in series [3], the activity at 1 µM was 77%.

In series [1] (Table 4), `Cc1cc(NC(=O)[C@H]2CCN(C(=O)c3ccc(-c4c(C)n[nH]c4C)[nH]3)[C@H]2C)ccc1F` [CU16, (2S,3S)-1-(5-(3,5-Dimethyl-1H-pyrazol-4-yl)-1H-pyrrole-2-carbonyl)-N-(4-fluoro-3-methylphenyl)-2-methylpyrrolidine-3-carboxamide] yielded a CLint of 11.7 μL per min per mg protein. In addition, the 50% effective concentration (EC50) in series [3] (setting [6]) came to 14.9 ± 3 nM.

With `O=C(Nc1cc(F)c(F)c(F)c1)[C@H]1CCN(C(=O)c2ccc(-c3cccnc3)[nH]2)C1` [CU05, (S)-1-(5-(Pyridin-3-yl)-1H-pyrrole-2-carbonyl)-N-(3,4,5-trifluorophenyl)pyrrolidine-3-carboxamide], the CLint in series [1] (Table 3) is listed as 2.9 μL per min per mg protein. Moreover, the inhibition at 10 min, 10 µM on CYP2B6 was 65%; against CYP2C9, 87%. For the same compound, the activity at 1 µM in series [3] stood at 47%.

With `Cc1ncnc(C)c1-c1ccc(C(=O)N2CC[C@H](C(=O)Nc3cc(F)c(F)c(F)c3)[C@@H]2C)[nH]1` [CU13, (2S,3S)-1-(5-(4,6-Dimethylpyrimidin-5-yl)-1H-pyrrole-2-carbonyl)-2-methyl-N-(3,4,5-trifluorophenyl)pyrrolidine-3-carboxamide], the CLint in series [1] (Table 4) is reported as 2.1 μL per min per mg protein. The EC50 in series [3] (setting [6]) amounted to 17.8 ± 3 nM.

Take `O=C(Nc1cc(F)c(F)c(F)c1)[C@H]1CCN(C(=O)c2cc3ccccc3[nH]2)C1` [CU03, (S)-1-(1H-Indole-2-carbonyl)-N-(3,4,5-trifluorophenyl)pyrrolidine-3-carboxamide]: the CLint in series [1] (Table 3) came to 9.2 μL per min per mg protein. The “Site of oxidative metabolic reactions” value in [4] is “oxidative metabolic reactions primarily occurred on the R group”. In addition, the inhibition at 10 min, 10 µM against CYP2D6 came to 51%; on CYP2C19 it was 63%; against CYP2C9, 62%. The EC50 in series [3] (HepG2.2.15) is 447 nM. In [3], the activity at 1 µM was determined as 44%.

Turning to `Cc1ccc(C(=O)N2CC[C@H](C(=O)Nc3cc(F)c(F)c(F)c3)C2)[nH]1` [CU01, (S)-1-(5-Methyl-1H-pyrrole-2-carbonyl)-N-(3,4,5-trifluorophenyl)pyrrolidine-3-carboxamide], in series [1] (Table 3), the CLint stood at 14.4 μL per min per mg protein. This compound also yielded an inhibition at 10 min, 10 µM in series [2] of less than 20%. For the same compound, in series [3], the activity at 1 µM was 59%.

With `O=C(Nc1cc(F)c(F)c(F)c1)[C@H]1CCN(C(=O)c2ccc(-c3ccncc3)[nH]2)C1` [CU06, (S)-1-(5-(Pyridin-4-yl)-1H-pyrrole-2-carbonyl)-N-(3,4,5-trifluorophenyl)pyrrolidine-3-carboxamide], the CLint in [1] (Table 3) is 4.6 μL per min per mg protein. Moreover, the figures for the inhibition at 10 min, 10 µM at CYP2D6, on CYP2B6 and on CYP2C9 were 89%, 81% and 67%, respectively. The activity at 1 µM in series [3] worked out at 28%.

For the compound `O=C(Nc1cc(F)c(F)c(F)c1)[C@H]1CCN(C(=O)c2ccc(-c3cncnc3)[nH]2)C1` [CU08, (S)-1-(5-(Pyrimidin-5-yl)-1H-pyrrole-2-carbonyl)-N-(3,4,5-trifluorophenyl)pyrrolidine-3-carboxamide], the CLint in series [1] (Table 3) stood at 0.5 μL per min per mg protein. Besides, the inhibition at 10 min, 10 µM at CYP2B6 worked out at 61%; against CYP2C9 it was 53%. Besides, the activity at 1 µM in series [3] turned out to be 43%.

`Cc1cc(NC(=O)[C@H]2CCN(C(=O)c3ccc(-c4c(C)ncnc4C)[nH]3)[C@H]2C)ccc1F` [CU15, (2S,3S)-1-(5-(4,6-Dimethylpyrimidin-5-yl)-1H-pyrrole-2-carbonyl)-N-(4-fluoro-3-methylphenyl)-2-methylpyrrolidine-3-carboxamide]: the CLint in series [1] (Table 4) is given as 4.9 μL per min per mg protein. The same compound returned a clearance in series [5] of 20 mL/min/kg. For the same compound, in series [5], the bioavailability was 44%. For the same compound, the 50% effective concentration (EC50) in series [3] (HepG2.2.15) is less than 10 nM; in series [3] (setting [6]) it was 8.6 ± 2 nM.

Regarding `C[C@H](NS(=O)(=O)c1cc(C(=O)Nc2ccc(F)c(C#N)c2)n(C)c1)C(F)(F)F` [JNJ-6379], the “pEC 50” value with HBV was 7.22 (ref. [15]).

Consider `O=C(Nc1cc(F)c(F)c(F)c1)[C@H]1CCN(C(=O)c2ccc(C3CC3)[nH]2)C1` [CU02, (S)-1-(5-cyclopropyl-1H-pyrrole-2-carbonyl)-N-(3,4,5-trifluorophenyl)pyrrolidine-3-carboxamide], for which the CLint in series [1] (Table 3) is listed as 14.5 μL per min per mg protein. Further, the “Site of oxidative metabolic reactions” value in series [4] was “oxidative metabolic reactions primarily occurred on the R group”. The inhibition at 10 min, 10 µM against CYP2C19 worked out at 53%; on CYP2B6 it was 50%. For the same compound, the activity at 1 µM in series [3] was found to be 48%.

`Cc1ncnc(C)c1-c1ccc(C(=O)N2CC[C@H](C(=O)Nc3ccc(F)c(Cl)c3)C2)[nH]1` [CU12, (S)–N-(3-Chloro-4-fluorophenyl)-1-(5-(4,6-dimethylpyrimidin-5-yl)-1H-pyrrole-2-carbonyl)pyrrolidine-3-carboxamide] registered a CLint in series [1] (Table 4) of 3.6 μL per min per mg protein. Further, in series [3] (setting [6]), the concentration giving a half-maximal response (EC50) was 18.2 ± 2 nM.

Compound `Cc1ncnc(C)c1-c1ccc(C(=O)N2CC[C@H](C(=O)Nc3ccc(F)c(Cl)c3)[C@@H]2C)[nH]1` [CU14, (2S,3S)–N-(3-Chloro-4-fluorophenyl)-1-(5-(4,6-dimethylpyrimidin-5-yl)-1H-pyrrole-2-carbonyl)-2-methylpyrrolidine-3-carboxamide] yielded a CLint in series [1] (Table 4) of 2.9 μL per min per mg protein. Besides, in series [5], the clearance came to 12.3 mL/min/kg and the bioavailability is 66%. Further, in series [3] (setting [6]), the EC50 came to 13.2 ± 2 nM.

Usually inhibition stands for the relative decrease from the control value, in per cent. A lower inhibition goes with little suppression. As usually defined, the EC50 is the concentration giving half of the maximal effect. A word on the clearance: it is a measure of how efficiently the substance is removed, as volume per time. Read a high clearance as a high capacity for elimination. A word on the bioavailability: it is the share of a dose that reaches the circulation, judged against a reference dose that is usually intravenous.

The record behind these values is publication PMC10556424 (RSC Advances, 2023).
